Assay results reported in ChEMBL document CHEMBL1126238, “Chemical and enzyme-mediated oxidation of the serotonergic neurotoxin 5,7-dihydroxytryptamine: mechanistic insights” (J Med Chem, 1992).

Tests used:
Format in all cases: ADME
[1] = Effect of transition metal ion [Fe3+] (10 uM) on the initial rate of oxygen consumption during the autooxidation
In short: (§1)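 5,7-Dihydroxytryptamine (1.0 mM) in 3.0 mL air-saturated pH 7.4 phosphate buffer (ionic strength 0.1), 37 °C, with metal ion and/or chelator (DTPA or EDTA) added; Cu2+ supplied as CuSO4. The initial O2 consumption rate (nmol O2/min) was read with a Clark-type oxygen electrode. Values are mean (n ≥ 2) ± SD.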

[2] = Effect of transition metal ion and complexing agent Mn2+ (100 uM) +EDTA (10 uM) on the initial rate of oxygen consumption during the autooxidation; in short: as §1
[3] = Effect of transition metal ion and complexing agent [Fe2+] (100 uM) +DTPA (10 uM) on the initial rate of oxygen consumption during the autooxidation; in short: as §1
[4] = Influence of Catalase (100 ug/mL) on the transition metal Mn2+ (100 uM) ion mediated autoxidation.
In short: (§2)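 5,7-Dihydroxytryptamine (1.0 mM, 3.0 mL) in pH 7.4 phosphate buffer (ionic strength 0.1) at 37 °C. Runs contained 10 μM Cu2+ (as CuSO4) or 100 μM Fe2+, Fe3+ or Mn2+, alone or with catalase (100 μg/mL) or SOD (333 units/mL). The initial O2 uptake rate was measured by Clark-type oxygen electrode. Values are mean (n ≥ 2) ± SD.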

[5] = Initial rate of oxygen consumption during the autooxidation of the compound.; in short: as §1
[6] = Effect of complexing agent EDTA (1 uM) on the initial rate of oxygen consumption during the autooxidation; in short: as §1
[7] = Influence of Catalase (100 ug/mL) on the transition metal [Fe3+] (100 uM) ion mediated autoxidation.; in short: as §2
[8] = Effect of transition metal ion [Fe2+] (10 uM) on the initial rate of oxygen consumption during the autooxidation; in short: as §1
[9] = Influence of Catalase (100 ug/mL) on the transition metal [Fe2+] (100 uM) ion mediated autoxidation.; in short: as §2
[10] = Effect of transition metal ion [Fe3+] (50 uM) on the initial rate of oxygen consumption during the autooxidation; in short: as §1
[11] = Effect of complexing agent DTPA (1 uM) on the initial rate of oxygen consumption during the autooxidation; in short: as §1
[12] = Influence of Catalase (100 ug/mL) on the transition metal Cu2+ (10 uM) ion mediated autoxidation.; in short: as §2
[13] = Effect of transition metal ion and complexing agent Mn2+ (100 uM) +DTPA (10 uM) on the initial rate of oxygen consumption during the autooxidation; in short: as §1
[14] = Effect of transition metal ion Mn2+ (10 uM) on the initial rate of oxygen consumption during the autooxidation; in short: as §1
[15] = Effect of complexing agent DTPA (10 uM) on the initial rate of oxygen consumption during the autooxidation; in short: as §1
[16] = Influence of peroxidase enzyme (10 units/mL) on the initial rate of oxygen consumption at a pH of 7.4.; conditions: pH 7.4
In short: (§3)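 Substrate 5,7-dihydroxytryptamine, 1.0 mM, in 3.0 mL air-saturated pH 7.4 phosphate buffer (ionic strength 0.1). Peroxidase was added at the listed units/mL, either with 1.0 mM H2O2 or with no H2O2. The initial O2 consumption rate was measured with a Clark-type oxygen electrode.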

[17] = Effect of transition metal ion [Fe3+] (200 uM) on the initial rate of oxygen consumption during the autooxidation; in short: as §1
[18] = Influence of superoxide dismutase SOD (333 units/mL) on the transition metal Mn2+ (100 uM) ion mediated autoxidation.; in short: as §2
[19] = Effect of transition metal ion [Fe2+] (200 uM) on the initial rate of oxygen consumption during the autooxidation; in short: as §1
[20] = Effect of transition metal ion and complexing agent [Fe2+] (100 uM) +EDTA (10 uM) on the initial rate of oxygen consumption during the autooxidation; in short: as §1
[21] = Influence of superoxide dismutase SOD (333 units/mL) on the transition metal Cu2+ (10 uM) ion mediated autoxidation.; in short: as §2
[22] = Influence of tyrosinase enzyme (18 units/mL) on the initial rate of oxygen consumption at a pH of 7.4.; conditions: pH 7.4
In short: (§4)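 5,7-Dihydroxytryptamine (1.0 mM) in 3.0 mL air-saturated phosphate buffer (ionic strength 0.1) at the stated pH, with bovine ceruloplasmin or mushroom tyrosinase at the listed units/mL. Initial O2 consumption (nmol O2/min) was recorded with a Clark-type oxygen electrode.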

[23] = Effect of transition metal ion [Fe3+] (100 uM) on the initial rate of oxygen consumption during the autooxidation; in short: as §1
[24] = Influence of ceruplasmin enzyme (10.5 units/mL) on the initial rate of oxygen consumption at a pH of 7.4.; conditions: pH 7.4; in short: as §4
[25] = Effect of transition metal ion Mn2+ (50 uM) on the initial rate of oxygen consumption during the autooxidation; in short: as §1
[26] = Effect of transition metal ion Cu2+ (40 uM) on the initial rate of oxygen consumption during the autooxidation; in short: as §1
[27] = Influence of superoxide dismutase SOD (333 units/mL) on the transition metal [Fe3+] (100 uM) ion mediated autoxidation.; in short: as §2
[28] = Effect of transition metal ion and complexing agent Cu2+ (10 uM) +DTPA (1 uM) on the initial rate of oxygen consumption during the autooxidation; in short: as §1
[29] = Effect of transition metal ion Mn2+ (100 uM) on the initial rate of oxygen consumption during the autooxidation; in short: as §1
[30] = Influence of tyrosinase enzyme (36 units/mL) on the initial rate of oxygen consumption at a pH of 7.4.; conditions: pH 7.4; in short: as §4
[31] = Influence of superoxide dismutase SOD (333 units/mL) on the transition metal [Fe2+] (100 uM) ion mediated autoxidation.; in short: as §2
[32] = Effect of transition metal ion Cu2+ (20 uM) on the initial rate of oxygen consumption during the autooxidation; in short: as §1
[33] = Effect of transition metal ion and complexing agent Cu2+ (10 uM) +EDTA (1 uM) on the initial rate of oxygen consumption during the autooxidation; in short: as §1
[34] = Effect of complexing agent DTPA (0.5 uM) on the initial rate of oxygen consumption during the autooxidation; in short: as §1
[35] = Influence of ceruplasmin enzyme (10.5 units/mL) on the initial rate of oxygen consumption at a pH of 6.4.; conditions: pH 6.4; in short: as §4
[36] = Influence of ceruplasmin enzyme (42.0 units/mL) on the initial rate of oxygen consumption at a pH of 7.4.; conditions: pH 7.4; in short: as §4
[37] = Effect of transition metal ion Cu2+ (10 uM) on the initial rate of oxygen consumption during the autooxidation; in short: as §1
[38] = Effect of transition metal ion and complexing agent [Fe3+] (100 uM) +EDTA (10 uM) on the initial rate of oxygen consumption during the autooxidation; in short: as §1
[39] = Effect of transition metal ion and complexing agent [Fe3+] (100 uM) +DTPA (10 uM) on the initial rate of oxygen consumption during the autooxidation; in short: as §1
[40] = Influence of tyrosinase enzyme (4.5 units/mL) on the initial rate of oxygen consumption at a pH of 7.4.; conditions: pH 7.4; in short: as §4
[41] = Influence of tyrosinase enzyme (9 units/mL) on the initial rate of oxygen consumption at a pH of 7.4.; conditions: pH 7.4; in short: as §4
[42] = Influence of peroxidase enzyme (5 units/mL) on the initial rate of oxygen consumption at a pH of 7.4.; conditions: pH 7.4; in short: as §3
[43] = Effect of transition metal ion [Fe2+] (100 uM) on the initial rate of oxygen consumption during the autooxidation; in short: as §1
[44] = Influence of ceruplasmin enzyme (21.0 units/mL) on the initial rate of oxygen consumption at a pH of 7.4.; conditions: pH 7.4; in short: as §4
[45] = Effect of transition metal ion [Fe2+] (50 uM) on the initial rate of oxygen consumption during the autooxidation; in short: as §1
[46] = Effect of transition metal ion Cu2+ (1 uM) on the initial rate of oxygen consumption during the autooxidation; in short: as §1
[47] = Influence of peroxidase enzyme (15 units/mL) on the initial rate of oxygen consumption at a pH of 7.4.; conditions: pH 7.4; in short: as §3

## NCCc1c[nH]c2c(O)cc(O)cc12
[1]
  Rate of O2 consumption: 50 nM/min
[2]
  Rate of O2 consumption: 51.3 nM/min
[3]
  Rate of O2 consumption: 58 nM/min
[4]
  Rate of O2 consumption: 54.5 nM/min
[5]
  Rate of O2 consumption: 34.1 nM/min
[6]
  Rate of O2 consumption: 39.6 nM/min
[7]
  Rate of O2 consumption: 51 nM/min
[8]
  Rate of O2 consumption: 252 nM/min
[9]
  Rate of O2 consumption: 328 nM/min
[10]
  Rate of O2 consumption: 68 nM/min
[11]
  Rate of O2 consumption: 24.2 nM/min
[12]
  Rate of O2 consumption: 1524 nM/min
[13]
  Rate of O2 consumption: 36.7 nM/min
[14]
  Rate of O2 consumption: 61 nM/min
[15]
  Rate of O2 consumption: 23.6 nM/min
[16]
  Rate of O2 consumption: 89 nM/min
[17]
  Rate of O2 consumption: 125 nM/min
[18]
  Rate of O2 consumption: 81.2 nM/min
[19]
  Rate of O2 consumption: 801 nM/min
[20]
  Rate of O2 consumption: 712 nM/min
[21]
  Rate of O2 consumption: 1583 nM/min
[22]
  Rate of O2 consumption: 192 nM/min
[23]
  Rate of O2 consumption: 86 nM/min
[24]
  Rate of O2 consumption: 71.4 nM/min
[25]
  Rate of O2 consumption: 70 nM/min
[26]
  Rate of O2 consumption: 2367 nM/min
[27]
  Rate of O2 consumption: 48.5 nM/min
[28]
  Rate of O2 consumption: 32.1 nM/min
[29]
  Rate of O2 consumption: 87 nM/min
[30]
  Rate of O2 consumption: 304 nM/min
[31]
  Rate of O2 consumption: 645 nM/min
[32]
  Rate of O2 consumption: 2244 nM/min
[33]
  Rate of O2 consumption: 45.6 nM/min
[34]
  Rate of O2 consumption: 24 nM/min
[35]
  Rate of O2 consumption: 453 nM/min
[36]
  Rate of O2 consumption: 240 nM/min
[37]
  Rate of O2 consumption: 1490 nM/min
[38]
  Rate of O2 consumption: 97 nM/min
[39]
  Rate of O2 consumption: 39.2 nM/min
[40]
  Rate of O2 consumption: 85 nM/min
[41]
  Rate of O2 consumption: 126 nM/min
[42]
  Rate of O2 consumption: 79 nM/min
[43]
  Rate of O2 consumption: 628 nM/min
[44]
  Rate of O2 consumption: 129 nM/min
[45]
  Rate of O2 consumption: 483 nM/min
[46]
  Rate of O2 consumption: 638 nM/min
[47]
  Rate of O2 consumption: 102 nM/min
